mIAP activ – increases mouse intestinal alkaline phosphatase activity; muIAP, CDP-Star luminescence, 30 min; hits give high values; 1 = vehicle-only enzyme signal, 0 = enzyme-free wells; activation factor at 10 µM; 330,000 compounds, 0.24% hits;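 active = activation factor of at least 2 at 20 µM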
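Assay system: mouse IAP enzyme; reagent: chemiluminescent substrate CDP-Star; dosing: test compounds delivered from DMSO solution; schedule: 30 min at room temperature; measured by: luminescence from enzymatic CDP-Star hydrolysis; controls: DMSO-only wells and no-enzyme negative control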
hIAP block – human IAP inhibition; purified IAP, CDP-Star luminescence, 30 min; inhibition, % at 10 µM; 330,000 compounds, 0.12% hits; P09923;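 active = inhibition reaching a set limit with compound at 10 µM in the primary screen, cut at about 35% in these data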;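 also: plate controls were DMSO wells with enzyme for no effect and no-enzyme buffer wells for full effect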
Target sequence (P09923 whole entry, looked up): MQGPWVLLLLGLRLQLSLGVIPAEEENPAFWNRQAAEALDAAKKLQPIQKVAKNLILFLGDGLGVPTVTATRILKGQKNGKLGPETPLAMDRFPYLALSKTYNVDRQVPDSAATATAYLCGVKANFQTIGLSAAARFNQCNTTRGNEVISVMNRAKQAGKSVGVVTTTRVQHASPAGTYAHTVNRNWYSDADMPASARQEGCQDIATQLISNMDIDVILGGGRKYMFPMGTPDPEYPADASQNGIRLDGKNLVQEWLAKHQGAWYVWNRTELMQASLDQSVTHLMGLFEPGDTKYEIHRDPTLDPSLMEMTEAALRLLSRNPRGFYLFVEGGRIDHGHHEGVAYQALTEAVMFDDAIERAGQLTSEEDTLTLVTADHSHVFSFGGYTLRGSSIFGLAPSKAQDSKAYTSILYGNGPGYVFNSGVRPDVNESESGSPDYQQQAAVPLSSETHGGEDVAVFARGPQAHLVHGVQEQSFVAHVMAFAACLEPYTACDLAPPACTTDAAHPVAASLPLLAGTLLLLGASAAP
bIAP inh – blocks bovine intestinal alkaline phosphatase activity; purified bovine IAP, CDP-star luminescence, 30 min; inhibition, % at 20 µM; 190,000 tested, under 10 active; AID 1019;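 active = over 50% inhibition of intestinal alkaline phosphatase at 20 µM in the single-dose screen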
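test system = bovine IAP enzyme | medium = DEA buffer 100 mM, pH 9.8, with MgCl2 1.0 mM, ZnCl2 0.02 mM | detection = luminescence | dosing = single compound dose of 20 µM, 2% DMSO final | incubation = 30 min reaction at room temperature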
mIAP block – mouse IAP inhibition; 330,000 compounds, 0.2% hits; inhibition, % at 10 µM; purified mouse IAP, CDP-Star luminescence, 30 min;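 active = inhibition of at least 40% at 10 µM in the primary screen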;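 also: plate controls were DMSO with enzyme for no effect and no enzyme wells for full effect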
hIAP act – human IAP activation; 330,000 compounds, 0.16% hits; activation factor at 10 µM; P09923; purified human IAP, CDP-Star luminescence, 30 min; hits give high values; 1 = vehicle-only enzyme, 0 = enzyme-free background;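 active = activation factor of the enzyme at least 2-fold when tested at 20 µM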
bIAP act – intestinal alkaline phosphatase (bovine) activation; AID 1016; 200,000 compounds, 0.17% hits; activation factor at 20 µM; purified bovine IAP, CDP-star luminescence, 30 min; hits give high values; fold of DMSO-control signal, blank-subtracted;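 active = activation factor of 2 or more at 20 µM, a signal rise over negative controls twice the positive control's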
Active calls of the source: *; i = inactive; nt = no result shown. Shown are actives, neighbours in structure and some others; about 0.79% of the full set was active somewhere.

SMILES	mIAP activ	hIAP block	bIAP inh	mIAP block	hIAP act	bIAP act
CC(=O)c1ccc(S(=O)(=O)N2CCC(NC(=O)Nc3cccc(F)c3)CC2)cc1	1.2	-21	-13	-21	1.2	1.1
COc1cc(/C=C2\COC/C(=C\c3ccc(O)c(OC)c3)C2=O)ccc1O	0.58	11	nt	42*	0.89	nt
NS(=O)(=O)c1ccc(N2N=C(c3ccccc3)CC2c2ccc(F)cc2)cc1 (configuration not stated)	2.1*	-21	-41	-108	1.2	1.4
CCCCNC(=O)c1cn(CC)c2ccc(S(=O)(=O)N3CCCC3)cc2c1=O	1	18	nt	-2	0.82	nt
CCC(C)(C)NC(=O)C(c1ccc(OC)cc1)N(C(=O)CCC(=O)Nc1cc(C)on1)c1ccc(F)cc1 (configuration not stated)	1.1	-13	nt	-8	1.1	nt
CCn1c(NCc2cc(Br)ccc2NS(=O)(=O)c2ccc(C)cc2)nc2ccccc21	2.1*	-7	-45	-110	1.1	1.5
CCSc1nnc(NC(=O)CSc2sc3c(O)cc(=O)[nH]c3c2C#N)s1	0.64	4	nt	36	0.96	nt
COc1cc(NC(=O)C(Cc2ccccc2)n2cccc2)cc(OC)c1 (configuration not stated)	2.1*	-19	nt	-109	1.2	nt
CC(C)(C)OC(=O)NCCCC[C@@H](C(=O)NCCCCCCCCCCC(=O)N1CCN(C(=O)OC(C)(C)C)CC1)n1cc(CCO)nn1	1.2	17	nt	-22	0.83	nt
CCCCc1c(O)nc(SCC(=O)NC(C)(C)C)n(-c2ccccc2C)c1=O	0.58	-6	3	42*	1.1	1
CC(=O)OCCCN1c2ccccc2Nc2nnc(-c3ccccc3)cc21	3.5*	-2	i	-250	1	28*
CCOC(=O)c1ccc(NC(=O)NC2CCN(CC(=O)NCc3ccc4c(c3)OCO4)CC2)cc1	2.3*	-3	-24	-127	1	1.2
CCCCN1C(=O)C2(NNc3ccccc3O2)c2ccccc21 (configuration not stated)	0.95	24	-169	5	0.76	2.7*
CCn1c(SCc2nc3ccccc3[nH]2)nnc1-c1ccccc1OC	0.98	13	-133	2	0.87	2.3*
N#Cc1cc([N+](=O)[O-])cnc1NCC(O)CO (configuration not stated)	0.95	-12	-4	4	1.1	1
Cc1ncccc1C(=O)N1CCCC(CNC(=O)C2(c3ccc(Cl)cc3)CC2)C1 (configuration not stated)	1	1	-5	-3	0.99	1.1
CCOP(=O)(OCC)C(NC(=O)Nc1ccc(Cl)cc1)c1ccccc1 (configuration not stated)	2*	-33	2	-103	1.3	1
CCn1c(C)nc2cc(C(=O)N/N=C/c3ccccc3)ccc21	0.92	9	5	8	0.91	0.9
c1ccc2[nH]c(CCCCc3nc4ccccc4[nH]3)nc2c1	1.1	-43	nt	-6	1.4	nt
O=S(=O)(c1ccc(N2CCC(c3ccc(Cl)cc3)=N2)cc1)N(CCO)CCO	2.2*	-6	-168	-120	1.1	2.7*
CC(NC(=S)Nc1ccc(OC(F)F)c(Cl)c1)C(C)(C)C (configuration not stated)	3.5*	-46	7	-248	1.5	0.9
CC(C)(C)OC(=O)CC[C@@H](C(=O)NCCCCCCCCCCC(=O)N1CCN(C(=O)OC(C)(C)C)CC1)n1cc(CCCCCNC(=O)OC(C)(C)C)nn1	3.2*	0	nt	-216	0.99	nt
COc1cc([N+](=O)[O-])ccc1NC(=O)CCCOc1cccc(C)c1C	0.83	3	38	17	0.97	0.6
CC(=O)Nc1ccc(S(=O)(=O)N(C)CC(=O)OCC(=O)Nc2cccnc2Cl)cc1	0.93	12	7	7	0.88	0.9
CC(=O)C[C@@H](O)CC(=O)[C@@H]1OC(=O)[C@@H](C)C/C=C\Cc2ccccc21	0.92	10	nt	8	0.9	nt
SMILES	mIAP activ	hIAP block	bIAP inh	mIAP block	hIAP act	bIAP act
Cc1ccccc1CCN1CCCC(CN(C)C(=O)c2ccc3ncccc3c2)C1 (configuration not stated)	0.93	19	nt	7	0.81	nt
CCN=C1SC(C(=O)Nc2cccc(C)c2)CC(=O)N1CC (configuration not stated)	1	-6	9	0	1.1	0.9
Cc1ccc(NC(=O)CN(C(=O)N2CCN(C)CC2)S(=O)(=O)c2ccc(C)cc2)cc1	0.97	8	nt	3	0.92	nt
Cn1c(O)c(C2=c3ccccc3=NC2=O)[nH]c1=S	0.78	-10	3	22	1.1	1
CC(C)(Oc1ccc(Cl)cc1)C(=O)NCC1CCCO1 (configuration not stated)	0.98	-7	nt	2	1.1	nt
Cc1ccsc1C(=O)Nc1ccc2c(c1)OCCO2	1	6	-110	-4	0.94	2.1*
CCC(C)N(C(=O)Cn1nnc2ccccc21)C(C(=O)Nc1ccc(F)cc1)c1cccc(OC)c1 (configuration not stated)	2.3*	-16	-30	-131	1.2	1.3
